# The source made the active and inactive calls. The rule behind the calls is not given here.
# Columns and labels:
# [1] = target: 5-hydroxytryptamine receptor 1B (Homo sapiens, UniProt P28222); experiment: Displacement of [3H]5-hydroxytryptamine from human cloned 5HT1B receptor expressed in CHOK1 cells by liquid scintillation counting; assay type: cell-based, CHO-K1
# [2] = Displacement of [3H]5-hydroxytryptamine from rhesus monkey cloned 5HT1F receptor expressed in African green monkey COS7 cells by liquid scintillation counting; assay type: cell-based, Macaca mulatta; conditions: cos-7
# Summary of the method: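 Rhesus monkey 5-HT1F cloned by PCR into pcDNA3.1 and transiently transfected into COS-7 cells. Membranes prepared by homogenization in 50 mM Tris-HCl, 5 mM EDTA, pH 7.4. Filtered over GF/B and counted by liquid scintillation. Ki calculated via Cheng-Prusoff. Mean of more than two runs in duplicate or triplicate.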
# [3] = target: 5-hydroxytryptamine receptor 1D (Homo sapiens, UniProt P28221); experiment: Displacement of [3H]5-hydroxytryptamine from human cloned 5HT1D receptor expressed in CHOK1 cells by liquid scintillation counting; assay type: cell-based, CHO-K1
# Chain of 5-hydroxytryptamine receptor 1D (P28221 whole entry): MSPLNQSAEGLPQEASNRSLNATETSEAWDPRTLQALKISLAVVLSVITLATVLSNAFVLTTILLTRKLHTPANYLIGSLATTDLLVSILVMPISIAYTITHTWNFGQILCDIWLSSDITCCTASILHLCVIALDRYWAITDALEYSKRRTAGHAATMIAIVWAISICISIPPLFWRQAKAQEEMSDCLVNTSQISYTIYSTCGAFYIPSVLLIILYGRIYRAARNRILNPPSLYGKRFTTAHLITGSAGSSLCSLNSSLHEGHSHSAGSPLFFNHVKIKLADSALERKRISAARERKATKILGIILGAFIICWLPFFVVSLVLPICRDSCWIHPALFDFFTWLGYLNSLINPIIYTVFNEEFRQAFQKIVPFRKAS
# Summary of the method: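 Membranes from CHO-K1 cells expressing cloned human 5-HT1D were purchased. Stopped by filtration over GF/B filters and counted by liquid scintillation. Ki derived from IC50 by Cheng-Prusoff. Each value is the mean of more than two runs done in duplicate or triplicate.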
# [4] = target: Beta-2 adrenergic receptor (Homo sapiens, UniProt P07550); experiment: Binding affinity to human adrenergic beta2 receptor
# Chain of Beta-2 adrenergic receptor (P07550 whole entry): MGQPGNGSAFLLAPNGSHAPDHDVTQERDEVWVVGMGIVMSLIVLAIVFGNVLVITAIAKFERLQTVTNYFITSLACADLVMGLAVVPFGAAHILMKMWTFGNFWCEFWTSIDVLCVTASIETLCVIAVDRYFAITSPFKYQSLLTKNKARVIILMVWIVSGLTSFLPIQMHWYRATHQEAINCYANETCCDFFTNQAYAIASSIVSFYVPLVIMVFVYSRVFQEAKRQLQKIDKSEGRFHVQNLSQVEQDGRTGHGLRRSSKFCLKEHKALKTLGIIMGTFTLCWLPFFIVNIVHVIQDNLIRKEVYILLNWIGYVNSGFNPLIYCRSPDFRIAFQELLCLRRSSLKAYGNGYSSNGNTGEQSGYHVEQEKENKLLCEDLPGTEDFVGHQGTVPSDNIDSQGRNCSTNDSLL
# D(2) dopamine receptor = D(2) dopamine receptor (Homo sapiens, UniProt P14416); experiment: Binding affinity to human dopamine D2 receptor
# Chain of D(2) dopamine receptor (P14416 whole entry): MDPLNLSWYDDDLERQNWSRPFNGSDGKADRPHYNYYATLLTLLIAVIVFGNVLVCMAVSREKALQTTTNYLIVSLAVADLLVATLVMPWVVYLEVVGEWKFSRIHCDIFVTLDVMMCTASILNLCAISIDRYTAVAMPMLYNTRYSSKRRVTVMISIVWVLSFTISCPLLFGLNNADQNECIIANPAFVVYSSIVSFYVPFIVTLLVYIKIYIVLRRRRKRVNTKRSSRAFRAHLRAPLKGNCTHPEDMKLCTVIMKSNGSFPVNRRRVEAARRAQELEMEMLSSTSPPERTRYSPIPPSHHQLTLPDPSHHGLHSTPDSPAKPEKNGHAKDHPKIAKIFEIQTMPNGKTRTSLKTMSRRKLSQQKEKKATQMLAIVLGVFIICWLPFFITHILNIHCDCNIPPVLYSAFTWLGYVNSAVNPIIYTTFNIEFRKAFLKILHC
# [5] = target: T1, Muscarinic acetylcholine receptor M2 (Homo sapiens, UniProt P08172); experiment: Binding affinity to human muscarinic M2 receptor
# T1 sequence (P08172 whole entry): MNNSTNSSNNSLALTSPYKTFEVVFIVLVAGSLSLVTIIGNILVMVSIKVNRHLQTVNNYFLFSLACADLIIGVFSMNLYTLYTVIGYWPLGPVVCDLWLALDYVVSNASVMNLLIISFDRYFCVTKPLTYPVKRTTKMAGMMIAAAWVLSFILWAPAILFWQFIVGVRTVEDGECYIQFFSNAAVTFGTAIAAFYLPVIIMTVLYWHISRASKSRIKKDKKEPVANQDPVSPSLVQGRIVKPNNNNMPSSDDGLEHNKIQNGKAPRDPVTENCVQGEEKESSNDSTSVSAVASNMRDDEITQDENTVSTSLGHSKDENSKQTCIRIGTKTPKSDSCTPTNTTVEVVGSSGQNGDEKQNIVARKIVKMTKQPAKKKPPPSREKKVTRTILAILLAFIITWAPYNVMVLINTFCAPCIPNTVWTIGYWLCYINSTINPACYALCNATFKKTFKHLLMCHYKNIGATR
# [6] = target: 5-hydroxytryptamine receptor 1B (Oryctolagus cuniculus) (UniProt P49144); experiment: Agonist activity at rabbit 5HT1B receptor assessed as induction of saphenous vein contraction at 30 uM after 5 mins; assay type: functional, tissue-based
# Chain of 5-hydroxytryptamine receptor 1B (Oryctolagus cuniculus) (P49144 whole entry): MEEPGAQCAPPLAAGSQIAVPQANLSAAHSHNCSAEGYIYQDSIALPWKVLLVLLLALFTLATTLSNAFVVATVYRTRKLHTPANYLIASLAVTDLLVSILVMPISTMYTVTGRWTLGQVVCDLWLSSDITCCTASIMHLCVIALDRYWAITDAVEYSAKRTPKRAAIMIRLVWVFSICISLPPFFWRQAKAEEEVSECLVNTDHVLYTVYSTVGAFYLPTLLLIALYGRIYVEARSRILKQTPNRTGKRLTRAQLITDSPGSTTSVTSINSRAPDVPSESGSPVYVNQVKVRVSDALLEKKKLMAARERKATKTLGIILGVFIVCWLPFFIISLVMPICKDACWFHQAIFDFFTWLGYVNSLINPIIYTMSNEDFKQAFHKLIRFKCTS
# [7] = target: Muscarinic acetylcholine receptor M3 (Homo sapiens, UniProt P20309); experiment: Binding affinity to human muscarinic M3 receptor
# Chain of Muscarinic acetylcholine receptor M3 (P20309 whole entry): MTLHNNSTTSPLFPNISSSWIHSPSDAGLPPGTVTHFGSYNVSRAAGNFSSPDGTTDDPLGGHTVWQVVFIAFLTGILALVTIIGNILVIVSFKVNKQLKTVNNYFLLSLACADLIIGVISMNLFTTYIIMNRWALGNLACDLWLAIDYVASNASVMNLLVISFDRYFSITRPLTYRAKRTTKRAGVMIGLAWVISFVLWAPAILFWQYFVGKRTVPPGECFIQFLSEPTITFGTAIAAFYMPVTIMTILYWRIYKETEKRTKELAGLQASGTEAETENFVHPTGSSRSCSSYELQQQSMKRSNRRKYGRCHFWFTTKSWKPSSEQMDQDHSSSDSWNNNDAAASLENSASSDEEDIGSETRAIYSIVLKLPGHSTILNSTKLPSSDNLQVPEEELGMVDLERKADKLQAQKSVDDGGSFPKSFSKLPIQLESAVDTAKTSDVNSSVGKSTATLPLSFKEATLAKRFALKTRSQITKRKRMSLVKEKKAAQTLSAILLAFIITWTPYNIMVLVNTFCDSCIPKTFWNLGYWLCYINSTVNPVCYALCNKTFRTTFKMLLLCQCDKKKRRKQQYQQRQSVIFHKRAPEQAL
# [8] = target: 5-hydroxytryptamine receptor 1B (Oryctolagus cuniculus) (UniProt P49144); experiment: Antagonist activity at rabbit 5HT1B receptor assessed as inhibition of sumatriptan-induced saphenous vein contraction at 30 uM; assay type: functional, tissue-based; parameters: scale not given: the % may be the effect or the level left
# [9] = target: T2, 5-hydroxytryptamine receptor 1A (Homo sapiens, UniProt P08908); experiment: Binding affinity to 5HT1A receptor
# T2 sequence (P08908 whole entry): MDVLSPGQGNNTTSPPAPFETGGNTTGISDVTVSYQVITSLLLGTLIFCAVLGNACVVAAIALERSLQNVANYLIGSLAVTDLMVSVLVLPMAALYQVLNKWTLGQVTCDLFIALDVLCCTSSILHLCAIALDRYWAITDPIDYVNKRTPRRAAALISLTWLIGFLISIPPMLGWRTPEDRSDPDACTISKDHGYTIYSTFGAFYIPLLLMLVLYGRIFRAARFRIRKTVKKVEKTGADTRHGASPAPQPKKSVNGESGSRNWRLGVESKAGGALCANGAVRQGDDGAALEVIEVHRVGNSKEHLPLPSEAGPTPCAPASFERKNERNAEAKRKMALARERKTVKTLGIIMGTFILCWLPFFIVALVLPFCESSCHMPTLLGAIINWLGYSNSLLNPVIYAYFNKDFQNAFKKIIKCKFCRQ
# [10] = Displacement of [3H]5-hydroxytryptamine from human cloned 5HT1D receptor expressed in CHOK1 cells by liquid scintillation counting; conditions: cho-k1
# Chain of 5-hydroxytryptamine receptor 1B (P28222 whole entry): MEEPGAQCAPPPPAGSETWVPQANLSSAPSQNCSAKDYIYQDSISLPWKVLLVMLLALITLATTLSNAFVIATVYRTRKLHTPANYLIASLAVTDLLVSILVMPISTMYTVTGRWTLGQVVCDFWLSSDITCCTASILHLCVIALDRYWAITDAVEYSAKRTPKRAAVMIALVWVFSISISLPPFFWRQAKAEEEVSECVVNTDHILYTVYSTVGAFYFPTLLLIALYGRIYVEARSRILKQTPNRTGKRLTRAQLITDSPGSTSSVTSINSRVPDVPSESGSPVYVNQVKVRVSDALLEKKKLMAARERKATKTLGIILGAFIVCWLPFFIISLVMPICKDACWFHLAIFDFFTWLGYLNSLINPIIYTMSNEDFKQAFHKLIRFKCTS
Ki [1] [nM],Ki [3] [nM],Compound,Ki [2] [nM],other results
> 1000,> 1000,O=C(Nc1ccc2[nH]cc(C3CCN(CC(N4CCC(c5c[nH]c6ccc(NC(=O)c7ccc(F)cc7)cc56)CC4)C(F)(F)F)CC3)c2c1)c1ccc(F)cc1 (configuration not stated),24,
> 1000,> 1000,CN(C)CCCN1CCC(c2c[nH]c3ccc(NC(=O)c4ccc(F)cc4)cc23)CC1,124,
0.79,0.95,CN1CCC(c2c[nH]c3ccc(NC(=O)CCCCCCCCC(=O)Nc4ccc5[nH]cc(C6CCN(C)CC6)c5c4)cc23)CC1,> 10000,
1.3,0.9,CN1CCC(c2c[nH]c3ccc(NC(=O)CCCCCCCCCC(=O)Nc4ccc5[nH]cc(C6CCN(C)CC6)c5c4)cc23)CC1,> 10000,
,,CN1CCC(c2c[nH]c3ccc(NC(=O)c4ccc(F)cc4)cc23)CC1,3,
> 1000,> 1000,O=C(Nc1ccc2[nH]cc(C3CCN(CCO)CC3)c2c1)c1ccc(F)cc1,9,
18,1.5,O=C(Nc1ccc2[nH]cc(C3CCN(CCOCCOCCN4CCC(c5c[nH]c6ccc(NC(=O)c7ccc(F)cc7)cc56)CC4)CC3)c2c1)c1ccc(F)cc1,27,
> 10000,79,O=C(Nc1ccc2[nH]cc(C3CCN(CCCN4CCC(c5c[nH]c6ccc(NC(=O)c7ccc(F)cc7)cc56)CC4)CC3)c2c1)c1ccc(F)cc1,> 10000,
> 1000,> 1000,NC(=O)C(CN1CCC(c2c[nH]c3ccc(NC(=O)c4ccc(F)cc4)cc23)CC1)N1CCC(c2c[nH]c3ccc(NC(=O)c4ccc(F)cc4)cc23)CC1 (configuration not stated),48,
> 10000,219,O=C(Nc1ccc2[nH]cc(C3CCN(CCN4CCC(c5c[nH]c6ccc(NC(=O)c7ccc(F)cc7)cc56)CC4)CC3)c2c1)c1ccc(F)cc1,> 10000,
38,13,O=C(Nc1ccc2[nH]cc(C3CCN(CCCCCCCCCCN4CCC(c5c[nH]c6ccc(NC(=O)c7ccc(F)cc7)cc56)CC4)CC3)c2c1)c1ccc(F)cc1,> 10000,
126,1,O=C(Nc1ccc2[nH]cc(C3CCN(CCCCCCCCCN4CCC(c5c[nH]c6ccc(NC(=O)c7ccc(F)cc7)cc56)CC4)CC3)c2c1)c1ccc(F)cc1,> 10000,
> 1000,> 1000,O=C(O)CCCCCCCCCN1CCC(c2c[nH]c3ccc(NC(=O)c4ccc(F)cc4)cc23)CC1,> 1000,
32,3.9,O=C(Nc1ccc2[nH]cc(C3CCN(CCOCCOCCOCCN4CCC(c5c[nH]c6ccc(NC(=O)c7ccc(F)cc7)cc56)CC4)CC3)c2c1)c1ccc(F)cc1,28,
> 10000,13,O=C(Nc1ccc2[nH]cc(C3CCN(CCCCCCCCCCCCN4CCC(c5c[nH]c6ccc(NC(=O)c7ccc(F)cc7)cc56)CC4)CC3)c2c1)c1ccc(F)cc1,> 10000,
79,0.3,O=C(Nc1ccc2[nH]cc(C3CCN(CCCCCCCN4CCC(c5c[nH]c6ccc(NC(=O)c7ccc(F)cc7)cc56)CC4)CC3)c2c1)c1ccc(F)cc1,> 10000,IC50 [4]: > 10000 nM; IC50 (D(2) dopamine receptor): 700 nM; IC50 [5]: 3200 nM; Activity [6]: inactive; IC50 [7]: > 50000 nM

Ki [1] [nM],Ki [3] [nM],Compound,Ki [2] [nM],other results
100,0.6,O=C(Nc1ccc2[nH]cc(C3CCN(CCCCCCN4CCC(c5c[nH]c6ccc(NC(=O)c7ccc(F)cc7)cc56)CC4)CC3)c2c1)c1ccc(F)cc1,> 10000,
0.58,2.3,CN1CCC(c2c[nH]c3ccc(NC(=O)CCCCCCCCCCCCCC(=O)Nc4ccc5[nH]cc(C6CCN(C)CC6)c5c4)cc23)CC1,> 10000,
,,CNS(=O)(=O)Cc1ccc2[nH]cc(CCN(C)C)c2c1,234,
126,13,O=C(Nc1ccc2[nH]cc(C3CCN(CCCCCCCCCCCN4CCC(c5c[nH]c6ccc(NC(=O)c7ccc(F)cc7)cc56)CC4)CC3)c2c1)c1ccc(F)cc1,> 10000,
0.5,1.7,CN1CCC(c2c[nH]c3ccc(NC(=O)CCCCCCCCCCCCC(=O)Nc4ccc5[nH]cc(C6CCN(C)CC6)c5c4)cc23)CC1,> 10000,Activity [8]: 58%; Activity [6]: 24%
0.81,11.3,CN1CCC(c2c[nH]c3ccc(NC(=O)CCCCCCCCCCCCCCC(=O)Nc4ccc5[nH]cc(C6CCN(C)CC6)c5c4)cc23)CC1,> 10000,
453,151,O=C(Nc1ccc2[nH]cc(C3CCN(Cc4cccc(CN5CCC(c6c[nH]c7ccc(NC(=O)c8ccc(F)cc8)cc67)CC5)c4)CC3)c2c1)c1ccc(F)cc1,> 1000,
,,NCCc1c[nH]c2ccc(O)cc12 [SEROTONIN],35,
> 1000,> 1000,O=C(Nc1ccc2[nH]cc(C3CCN(CCN4CCCCC4)CC3)c2c1)c1ccc(F)cc1,> 1000,
,,NC(=O)c1ccc2[nH]cc(C3=CCC(NCCCCCCCNC4CC=C(c5c[nH]c6ccc(C(N)=O)cc56)CC4)CC3)c2c1 (configuration not stated),,IC50 [9]: 1.83 nM; IC50 [10]: 0.05 nM
16,3.4,CN1CCC(c2c[nH]c3ccc(NC(=O)CC(=O)Nc4ccc5[nH]cc(C6CCN(C)CC6)c5c4)cc23)CC1,> 10000,
0.1,1.4,CN1CCC(c2c[nH]c3ccc(NC(=O)CCCCCCCCCCCC(=O)Nc4ccc5[nH]cc(C6CCN(C)CC6)c5c4)cc23)CC1,> 10000,
0.76,0.95,CN1CCC(c2c[nH]c3ccc(NC(=O)CCCC(=O)Nc4ccc5[nH]cc(C6CCN(C)CC6)c5c4)cc23)CC1,> 10000,
1.3,0.9,CN1CCC(c2c[nH]c3ccc(NC(=O)CCCCCCC(=O)Nc4ccc5[nH]cc(C6CCN(C)CC6)c5c4)cc23)CC1,> 10000,
> 1000,> 1000,CCCCCCCCN1CCC(c2c[nH]c3ccc(NC(=O)c4ccc(F)cc4)cc23)CC1,> 10000,
103,24,O=C(Nc1ccc2[nH]cc(C3CCN(C/C=C/CN4CCC(c5c[nH]c6ccc(NC(=O)c7ccc(F)cc7)cc56)CC4)CC3)c2c1)c1ccc(F)cc1,> 1000,

Compound,Ki [1] [nM],Ki [3] [nM],Ki [2] [nM],other results
CN1CCC(c2c[nH]c3ccc(N)cc23)CC1,353,39.6,> 10000,
O=C(Nc1ccc2[nH]cc(C3CCN(Cc4ccccc4)CC3)c2c1)c1ccc(F)cc1,> 1000,> 1000,32,

# Reference: ChEMBL document CHEMBL1150432 (J Med Chem, 2008)
